# Compounds with a hit are over-represented: about 9.2% of the library has one in this group of screens.
# Dynein cargo inh: inhibitors of GR-EGFP nuclear translocation, primary screen, dynein cargo transport inhibitor project, imaging, high-content, 3617.4 mouse cells | test concentration mostly 20 µM; stimulated with dexamethasone, 1 µM; active compounds read low | z-score, hits read low | actives 0.47% (n = 220,000);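 active means plate z-score of nuclear minus cytoplasmic receptor signal below a set negative limit, without overly bright fluorescence or cell loss, cut at about -3.5 in these data, passing the limit was not always enough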;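 further: z-score of nuclear minus cytoplasmic ring GR-EGFP intensity difference per well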
#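 Buffer or medium: Induction medium lacking tetracycline, stripped serum | Also added: Dexamethasone agonist, 1.0 µM final, for 30 min | Timing: 48 h induction, 1 h compound, 30 min dex at 37 °C | Detection: Formaldehyde fixation, Hoechst nuclear stain, 10x automated fluorescence imaging | Measure: Nuclear versus cytoplasmic GR-EGFP signal, averaged per well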
# Autophagy HCS: autophagy modulators in MEF cells, primary screen, imaging, high-content, MEF GFP-LC3. MEF GFP-LC3 puncta imaging; test concentration mostly 10 µM. calls only at 10 µM (by protocol). actives 0.98% (n = 190,000). AID 463193, 2010;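 active means percentage of spot-positive cells more than 3 SD above its plate mean, without a fluorescence outlier flag or 80% toxicity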;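 further: spot-positive cell cutoff set from DMSO-treated cells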
# HCT116 bCat-KO: primary screen for growth suppressors in beta-catenin knockout HCT116 cells (colon tumor, human); actives 1.5% (n = 140,000); viability, % at 10 µM; HCT116 beta-catenin knockout viability, CellTiter-Glo, 60 h; active compounds read low;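 active means viability at or under a set limit, the compound median less 4 SD, cut at about 6% in these data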;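 further: 0% = Hyamine 1622 control at 20 µM and 100% = untreated cell control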
# Lmaj promast: Leishmania major promastigote growth inhibition, primary screen; Leishmania major promastigotes, resazurin fluorescence viability; inhibition, % at 10 µM; AID 1063, 2008; actives 9% (n = 200,000); in the data active means inhibition above about 50%;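 further: promastigotes grown with compound for 44 hours at 28 °C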
# PTEN del growth: growth suppression of PTEN-null HCT116, primary screen, cell-based, CellTiter-Glo; HCT116 PTEN-null viability, 60 h; active compounds read low; viability, % at 10 µM; actives 1.2% (n = 140,000);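 active means viability at or below a set limit, 4 SD under the median of all tested compounds, cut at about 3.7% in these data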;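 further: PTEN knockout HCT116 line with beta catenin targeted HCT116 as companion control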
# Numbers without * were called inactive; i = inactive; nt = no result given; + = active, no number.
SMILES,Dynein cargo inh,Autophagy HCS,HCT116 bCat-KO,Lmaj promast,PTEN del growth
CCOC(=O)C1CCN(C(c2cccnc2)c2c(NC(=O)c3ccco3)sc(C)c2C)CC1 (centres undefined),-0.99,i,13,93*,20
COc1ccc(/C=N/NC(=O)c2ccccc2F)cc1CN1CCN(c2ccc(F)cc2)CC1,-0.076,i,86,67*,91
Cc1ncc(C[n+]2csc(CCOC(=O)CC34CC5CC(CC(C5)C3)C4)c2C)c(N)n1,-0.0038,i,93,-7,98
O=C(NC1CCN(C(=O)C2CCCCC2)CC1)c1ccccc1,-0.061,nt,nt,nt,nt
CC1CN(S(=O)(=O)N2CCOCC2)CCN1S(=O)(=O)N1CCOCC1 (centres undefined),-1.1,i,nt,2,nt
Cc1cc(Br)ccc1OCCCCN1CCC(C)CC1,-1.3,i,45,100*,53
c1ccc(C(c2ccccc2)c2noc(CN3CCC(c4ccncc4)CC3)n2)cc1,1.5,i,nt,90*,nt
CCCCNC(=O)CSc1nc2cc(OC)c(OC)cc2c(=O)n1Cc1ccc(OC)cc1,-1.2,i,1.3*,8,0.6*
O=C(c1cc(N2C(=O)C3C4CCC(C4)C3C2=O)ccc1Cl)N1CCN(c2ccccc2)CC1 (centres undefined),-0.052,i,84,72*,93
O=C(NCc1ccco1)C1CCN(Cc2ccc(F)cc2)CC1,2.2,i,89,91*,96
CC(Cc1ccccc1)C(=O)N1CCN(C)CC1 (centres undefined),0.96,i,88,-3,83
O=C(NCc1cccnc1)C(=O)NCC(c1ccco1)N1CCN(c2ccccc2F)CC1 (centres undefined),-0.21,i,94,56*,91
Cc1cc(NC(=O)C23CC4CC(C2)CC(n2cnc([N+](=O)[O-])n2)(C4)C3)no1,0.49,i,nt,51*,nt
Cc1cccc(Nc2ncccc2C(=O)NCc2cccs2)c1C,-0.3,i,87,79*,75
Cc1ccc(NC(=O)CN(C)C(=O)Cn2ccsc2=N)cc1,0.019,i,nt,-4,nt
CC(/C=N/n1c(-c2ccc(Cl)cc2)n[nH]c1=S)=C\c1ccco1,-0.37,i,92,-8,95
CSc1ncc(-c2ccc(Cl)cc2)[nH]1,1.5,nt,nt,nt,nt
COc1ccc(-n2c(SCC(=O)Nc3ccc4c(c3)OCO4)nc3c(c2=O)SCC3)cc1,0.77,i,101,11,104
c1ccc(Cn2c(CNc3nc4ccccc4n3CCN3CCCCC3)nc3ccccc32)cc1,0.49,i,35,100*,33
CCCOc1cc(C)c(S(=O)(=O)NC2CC(C)(C)NC(C)(C)C2)cc1C,1,i,75,97*,95
CCN(CC)P(=O)(Nc1ccc(C)cc1Br)c1ccc(N(C)C)cc1NC(=O)c1ccco1 (centres undefined),-0.37,i,nt,65*,nt
Cc1cc(C)c(O)c(-c2cc(C(=O)Nc3c(C)n(C)n(-c4ccccc4)c3=O)[nH]n2)c1,-0.97,nt,nt,nt,nt
CCOC(=O)c1c(N)n(-c2ccc(N)cc2)c2nc3ccccc3nc12,-1,i,94,1,98
CCOC(=O)c1c(/N=C/N(C)C)sc(/C=N/Nc2ccccc2)c1-c1ccc(Cl)cc1,2.3,i,70,94*,68
CC(=O)Nc1ccc2nc(C3CCCCC3)[nH]c2c1,2.5,i,97,3,93
SMILES,Dynein cargo inh,Autophagy HCS,HCT116 bCat-KO,Lmaj promast,PTEN del growth
CCCCSc1cnn(-c2ccccc2)c(=O)c1SCCCC,-1.2,i,59,79*,74
Cn1cnnc1SCC(=O)Nc1ccccc1F,0.12,i,nt,-7,nt
CCOC(=O)C1=C(C)C(c2ccccc2)NC(=S)N1 (centres undefined),0.29,i,98,-2,98
O=C(/C=C/c1c(Cl)nc2ccccn12)Nc1ccc(F)cc1,0.088,i,nt,3,nt
c1ccc(Cn2c(-c3ccco3)nc3nc4ccccc4nc32)cc1,0.13,i,80,8,82
Cc1ccc(/C=N/n2nnnc2N)cc1[N+](=O)[O-],0.81,i,97,6,96
COCCNC(=O)CCn1c(=O)oc2ccccc21,0.45,i,92,70*,92
C#CCn1c(S(=O)(=O)Cc2ccc(F)cc2)nc(-c2ccccc2)c1-c1ccccc1,-0.15,i,60,96*,67
Cc1cc(C)cc(OCC(=O)OCC(=O)N2CC(=O)Nc3ccccc32)c1,-0.24,i,nt,-2,nt
O=C(NCCN1CCOCC1)c1csc2c1CCCCC2,1.1,i,84,-1,91
OCCC1CN(Cc2nc3c(s2)CCCC3)CCN1CCc1ccccc1 (centres undefined),-0.86,i,nt,76*,nt
COCCC(=O)N(Cc1ccc2c(c1)OCO2)C(C(=O)NC1CCCCC1)c1ccncc1 (centres undefined),-1.2,i,80,-3,89
CCOc1ccccc1NC(=O)CSc1ccccc1,0.081,i,85,2,90
Oc1c(C(Nc2cccc(C(F)(F)F)c2)c2cccnc2)ccc2cccnc12 (centres undefined),-0.41,i,18,100*,30
Cc1[nH]nc2c1C(c1ccc(-c3ccccc3C#N)o1)C(C#N)=C(N)O2 (centres undefined),-0.96,i,68,100*,75
O=C(CC1S/C(=N/N=C/c2cccs2)NC1=O)Nc1ccc(Cl)cc1 (centres undefined),-0.38,i,89,99*,83
CS(=O)(=O)N1CCN(c2ccccc2[N+](=O)[O-])CC1,1.3,i,nt,4,nt
O=C1c2ccccc2NC(c2ccc(O)cc2)N1/N=C/c1ccc(O)cc1 (centres undefined),1.1,i,88,67*,86
CCOC(=O)c1ccc(NC(=S)NCc2ccco2)cc1,-0.078,nt,nt,nt,nt
COc1ccc2c(c1)c1ccccc1n2C,0.67,i,104,-6,113
O=C(O)CCSc1nnc(SCC(=O)NCC(F)(F)F)s1,-0.14,i,92,63*,99
O=C(c1cccc(Cl)c1)c1nn(-c2ccccc2)c(=O)cc1C(F)(F)F,-0.81,i,2.5*,35,1.1*
Cc1ccc(-c2csc(NC(=O)C3=NN(C4CCS(=O)(=O)C4)C(=O)CC3)n2)cc1 (centres undefined),0.36,nt,nt,nt,nt
Cc1cc(C)nc(SCCn2c(N(C)Cc3ccccc3)nc3c2c(=O)n(C)c(=O)n3C)n1,0.044,i,80,78*,80
Cn1c(C(=O)O)cc2c(=O)n3ccccc3nc21,-0.58,nt,nt,nt,nt
CC(C)(C)C1CCC(=NNc2ccc(S(N)(=O)=O)cc2[N+](=O)[O-])CC1 (centres undefined),0.39,i,67,85*,71
Cc1cc(C)c2[nH]c(=O)c(C(c3nnnn3C(C)(C)C)N(Cc3ccco3)CC3CCCO3)cc2c1 (centres undefined),-0.8,i,32,45,27
CNCCOc1ccccc1C(C)(C)C,-0.77,i,93,2,96
CCCc1[nH]nc2c1C(c1ccc(O)c(OC)c1)C(C#N)=C(N)O2 (centres undefined),1.3,i,57,80*,59

# Assay outcomes as filed in PubChem BioAssay.
